Test results taken from ChEMBL document CHEMBL1129604, “Design, synthesis, and evaluation of nonpeptidic inhibitors of human rhinovirus 3C protease” (J Med Chem, 1996).

Tests used:
[1] = target: T1, Human rhinovirus A protease (Human rhinovirus sp., UniProt Q4U254); experiment: Inhibition of human rhinovirus 3C protease; design: species or system Rhinovirus B
T1 sequence (Q4U254 whole entry): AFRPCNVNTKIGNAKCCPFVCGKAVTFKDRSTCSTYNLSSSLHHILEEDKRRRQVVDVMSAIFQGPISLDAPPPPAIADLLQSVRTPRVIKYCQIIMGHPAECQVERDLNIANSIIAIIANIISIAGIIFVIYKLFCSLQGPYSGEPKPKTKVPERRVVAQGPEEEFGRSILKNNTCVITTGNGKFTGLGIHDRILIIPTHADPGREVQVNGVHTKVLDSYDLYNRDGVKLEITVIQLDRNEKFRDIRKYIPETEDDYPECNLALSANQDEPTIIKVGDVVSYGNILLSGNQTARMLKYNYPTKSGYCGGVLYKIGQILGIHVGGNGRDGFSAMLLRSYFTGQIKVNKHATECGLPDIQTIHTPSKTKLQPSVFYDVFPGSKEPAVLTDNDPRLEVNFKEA
Summary of the method: (§1)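 Buffer was 50 mM Tris pH 7.6, 1 mM EDTA, 2% DMSO at 30 °C. Enzyme and inhibitor were preincubated 10 min before substrate start. Fluorescence ex 336/em 490 nm. Ki came from nonlinear fit of initial velocity versus inhibitor.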

HeLa [2] = experiment: Compound was tested for the 50% toxic concentration against Human Rhinovirus-14 (HRV-14) in Hela cells; type: functional; settings: read-out: TC50 (the source's name)
Summary of the method: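 HI-HeLa cells in MEM with 10% FBS, mock-infected with medium only, resuspended at 8 × 10^5 cells/mL and incubated with compound. After two days, XTT/PMS was added and formazan was read at 450/650 nm. CC50 is the concentration lowering formazan to 50% of compound-free uninfected cells.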

HeLa [3] = experiment: Compound was tested for the antiviral activity against Human Rhinovirus -14(HRV-14) in HeLa cells; type: functional, cell-based
Summary of the method: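 Cell protection assay in HI-HeLa cells (MEM, 10% FBS). Cells were infected with HRV-14 at moi 0.13, resuspended at 8 × 10^5 cells/mL and incubated with compound for two days. XTT/PMS formazan was read at 450/650 nm. EC50 is the concentration restoring formazan to 50% of compound-free uninfected cells.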

[4] = Theuraptic index was reported; type: functional
Summary of the method: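 TI is CC50 (uninfected HI-HeLa, XTT formazan) divided by EC50 (HRV-14-infected HI-HeLa, moi 0.13, two days, XTT read at 450/650 nm).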

Enterovirus [5] = experiment: Compound was tested for the inhibitory activity of compound towards human rhinovirus 3C protease; type: functional, organism-based; summary of the method: as §1
[6] = (§2) Percentage inhibition of Cathepsin (human liver) at 100 uM conc of drug; type: functional
[7] = target: Prothrombin (Homo sapiens) (UniProt P00734); experiment: (§3) Percentage inhibition of human thrombin at 100 uM conc of drug; type: functional
[8] = target: T2, Serine protease 1 (Bos taurus) (UniProt P00760); experiment: (§4) Percentage inhibition of bovine trypsin at 100 uM conc of drug; type: functional
T2 sequence (whole entry): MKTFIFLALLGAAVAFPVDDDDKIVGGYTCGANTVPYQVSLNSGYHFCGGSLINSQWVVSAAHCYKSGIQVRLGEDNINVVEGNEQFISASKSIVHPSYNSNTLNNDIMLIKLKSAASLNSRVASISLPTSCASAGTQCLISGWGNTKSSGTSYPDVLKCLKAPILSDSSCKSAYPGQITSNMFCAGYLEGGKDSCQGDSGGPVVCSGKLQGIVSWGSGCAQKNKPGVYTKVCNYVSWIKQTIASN

[9] = target: Chymotrypsinogen A (Bos taurus) (UniProt P00766); experiment: (§5) Percentage inhibition of bovine chymotrypsin at 100 uM conc of drug; type: functional
[10] = target: T3, Neutrophil elastase (Homo sapiens) (UniProt P08246); experiment: (§6) Percentage inhibition of Pancreatic elastase at 100 uM conc of drug; type: functional
T3 sequence (whole entry): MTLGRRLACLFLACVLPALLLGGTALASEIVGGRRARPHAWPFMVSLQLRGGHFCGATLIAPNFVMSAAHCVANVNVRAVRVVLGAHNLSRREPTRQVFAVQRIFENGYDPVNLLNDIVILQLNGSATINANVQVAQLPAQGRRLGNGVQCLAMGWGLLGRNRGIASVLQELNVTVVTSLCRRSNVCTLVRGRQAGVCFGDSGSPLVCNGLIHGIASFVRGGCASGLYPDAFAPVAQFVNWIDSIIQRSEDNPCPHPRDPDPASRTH

[11] = as §2
Enterovirus [12] = experiment: Compound was tested for the inhibitory activity of compound towards human rhinovirus-16 3C protease; type: functional, organism-based
Summary of the method: (§7)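 3CP from HRV-16, -2 or -89 was cloned from infected-HeLa cDNA (3A C-terminus–3B–3C region), expressed in E. coli and purified. The same FRET assay (1 μM DABCYL/EDANS peptide, 50 mM Tris pH 7.6, 1 mM EDTA, 2% DMSO, 30 °C, 10 min preincubation) was run at 100–200 nM enzyme. Ki was obtained by nonlinear regression of initial velocities.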

[13] = target: T2, Serine protease 1 (Bos taurus); experiment: as §4
Enterovirus [14] = experiment: Compound was tested for the inhibitory activity of compound towards human rhinovirus-89 3C protease; type: functional, organism-based; summary of the method: as §7
[15] = target: Chymotrypsinogen A (Bos taurus) (UniProt P00766); experiment: as §5
[16] = target: Prothrombin (Homo sapiens) (UniProt P00734); experiment: as §3
[17] = target: T3, Neutrophil elastase (Homo sapiens); experiment: as §6
Enterovirus [18] = experiment: Compound was tested for the inhibitory activity of compound towards human rhinovirus-2 3C protease; type: functional, organism-based; summary of the method: as §7
[19] = target: Chymotrypsinogen A (Bos taurus) (UniProt P00766); experiment: Percentage inhibition of bovine chymotrypsin at 50 uM conc of drug
[20] = Percentage inhibition of Cathepsin (human liver) at 10 uM conc of drug

Row | Structure (SMILES) | Ki [1] [µM] | CC50 (HeLa [2]) [µM] | EC50 (HeLa [3]) [µM] | other results
1 | NC(=O)c1ccc2c(c1)C(=O)C(=O)N2Cc1ccc2cc(O)ccc2c1 | 0.004 | – | – | –
2 | NC(=O)c1ccc2c(c1)C(=O)C(=O)N2CCCc1ccccc1 | 0.027 | 7.1 | > 7.1 | –
3 | CN1C(=O)C(=O)c2cc(C(=O)O)ccc21 | 10 | > 100 | > 100 | –
4 | COC(=O)c1ccc2c(c1)C(=O)C(=O)N2C | 30 | > 100 | 56 | TI [4]: > 2
5 | NC(=O)c1ccc2c(c1)C(=O)C(=O)N2Cc1ccc(-c2ccccc2)cc1 | 0.048 | – | – | –
6 | COc1cccc(CN2C(=O)C(=O)c3cc(C(N)=O)ccc32)c1 | 0.029 | 20 | > 20 | –
7 | CN1C(=O)C(=O)c2cc([N+](=O)[O-])ccc21 | 9.7 | – | – | –
8 | CN1C(=O)C(=O)c2cc(C(N)=S)ccc21 | 11 | – | – | –
9 | CNC(=O)c1ccc2c(c1)C(=O)C(=O)N2C | 12 | – | – | –
10 | NC(=O)c1ccc2c(c1)C(=O)C(=O)N2Cc1cc(O)cc(O)c1 | 0.004 | > 100 | > 100 | –
11 | NC(=O)c1ccc2c(c1)C(=O)C(=O)N2Cc1ccccc1 | 0.019 | 50.1 | 14.1 | TI [4]: 3.5
12 | Cc1ccc(CN2C(=O)C(=O)c3cc(C(N)=O)ccc32)cc1C | 0.006 | – | – | –
13 | CN1C(=O)C(=O)c2cc(I)ccc21 | 30 | > 100 | 71 | TI [4]: > 1
14 | NC(=O)c1ccc2c(c1)C(=O)C(=O)N2Cc1ccc2ccccc2c1 | 0.004 | 10 | > 10 | –
15 | CN1C(=O)C(=O)c2cc(Cl)ccc21 | 59 | – | – | –
16 | CN1C(=O)C(=O)c2ccccc21 | > 100 | – | – | –
17 | CN1C(=O)C(=O)c2cc(C#N)ccc21 | 51 | – | – | –
18 | CC(=O)c1ccc2c(c1)C(=O)C(=O)N2C | 1.2 | – | – | –
19 | NC(=O)c1ccc2c(c1)C(=O)C(=O)N2Cc1cccc(O)c1 | 0.011 | 20 | > 20 | –
20 | NC(=O)c1ccc2c(c1)C(=O)C(=O)N2C/C=C/c1ccccc1 | – | 9.6 | 6.3 | Ki (Enterovirus [5]): 0.011 µM; TI [4]: 1.5; inhibition at 100 µM [6]: 27%; inhibition [7]: 34%; inhibition [8]: 0%; inhibition [9]: 67%; inhibition [10]: 40%
21 | COc1ccc2cc(CN3C(=O)C(=O)c4cc(C(N)=O)ccc43)ccc2c1 | 0.003 | – | – | –
22 | CN1C(=O)C(=O)c2cc([S+](C)[O-])ccc21 (configuration not stated) | 8.2 | – | – | –
23 | CN1C(=O)C(=O)c2cc(C(N)=O)ccc21 | – | 270 | 66 | Ki (Enterovirus [5]): 0.051 µM; inhibition [11]: 0%; Ki (Enterovirus [12]): 0.04 µM; TI [4]: 4; inhibition [13]: 0%; Ki (Enterovirus [14]): 0.035 µM; inhibition [15]: 0%; inhibition [16]: 0%; inhibition [17]: 0%; Ki (Enterovirus [18]): 0.077 µM
24 | NC(=O)c1ccc2c(c1)C(=O)C(=O)N2Cc1cc2ccccc2s1 | – | 5.6 | > 5.6 | inhibition [19]: 25%; Ki (Enterovirus [5]): 0.002 µM; Ki (Enterovirus [12]): 0.012 µM; inhibition [13]: 0%; inhibition [20]: 0%; Ki (Enterovirus [14]): 0.0011 µM; inhibition [16]: 0%; inhibition [17]: 0%; Ki (Enterovirus [18]): 0.0052 µM
25 | Cc1ccc(CN2C(=O)C(=O)c3cc(C(N)=O)ccc32)cc1 | 0.01 | – | – | –
26 | CN(C)C(=O)c1ccc2c(c1)C(=O)C(=O)N2C | 33 | – | – | –
27 | COc1cc(CN2C(=O)C(=O)c3cc(C(N)=O)ccc32)cc(OC)c1 | 0.025 | – | – | –
